# CXCR6 block = CXCR6 receptor inhibitors, primary screen, cell-based, beta-arrestin, luminescence, CHO-K1 PathHunter, 1536-well; C-X-C chemokine receptor type 6 (Homo sapiens), O00574; inhibition, % at 20 µM; actives 0.36% (n = 360,000); AID 602244, 2012; in the data active = inhibition above about 34%, passing the limit was not always enough;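 also: antagonist mode with CXCL16 agonist at 10 nM final; 0% = 10 nM CXCL16 with DMSO and 100% = unstimulated wells without agonist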
# Target sequence (O00574 whole entry, looked up): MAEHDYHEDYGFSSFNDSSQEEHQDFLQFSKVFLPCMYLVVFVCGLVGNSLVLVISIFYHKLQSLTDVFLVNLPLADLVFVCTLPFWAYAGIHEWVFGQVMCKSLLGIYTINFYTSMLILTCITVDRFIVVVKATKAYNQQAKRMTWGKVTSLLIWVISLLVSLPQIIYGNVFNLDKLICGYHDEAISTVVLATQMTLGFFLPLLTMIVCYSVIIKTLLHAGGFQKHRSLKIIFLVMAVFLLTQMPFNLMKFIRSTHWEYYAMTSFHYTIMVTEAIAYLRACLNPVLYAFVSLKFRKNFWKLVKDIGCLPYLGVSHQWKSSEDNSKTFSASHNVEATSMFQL
# APJ ag = agonists of human apelin receptor APJ, primary screen, CHO-K1 cells, PathHunter beta-arrestin, luminescence; actives 0.11% (n = 330,000); 0% DMSO wells, 100% apelin; activation, % at 20 µM;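 active = activation more than six SD over the plate average, tested at 20 µM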;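 also: 0% = DMSO alone and 100% = apelin-13 at 10 nM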
#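 Assay system: engineered CHO-K1 APJ arrestin reporter cells; Amount: 1000 CHO-K1 reporter cells seeded per well; Dosing: one dose, 20 µM compound, 1% DMSO; Times: compound stimulation 90 min at 25 °C, detection 60 min; Measured by: luminescent beta-gal fragment complementation, chemiluminescent substrate; Read-out: APJ–arrestin association signal; Controls: DMSO vs Apelin-13 10 nM.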
# CCR6 antag = CCR6 receptor antagonists, primary screen, cell-based, CHO-K1, luminescence, beta-arrestin, uHTS; AID 493098, 2011; inhibition, % at 20 µM; CHO-K1 CCR6 PathHunter beta-arrestin, CCL20-stimulated; actives 0.49% (n = 340,000); C-C chemokine receptor type 6 (Homo sapiens), P51684;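 active = compounds whose inhibition of the agonist-driven luminescence signal at 20 µM reaches about 50%, limit read from the data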;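 also: cells stimulated with CCL20 at 14 nM final; plate controls were DMSO with CCL20 for no effect and DMSO without agonist for full effect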
# HTR2A ag = mouse Htr2a agonists via beta-arrestin recruitment, primary screen, cell-based, luminescence; 5-hydroxytryptamine receptor 2A (Mus musculus), P35363; CHO-K1 mHTR2A beta-arrestin complementation; percent of 30 µM serotonin response; activation, % at 7.6 µM; actives 0.66% (n = 360,000);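 active = activation above a run cutoff, the mean activation of all tested compounds plus 3 SD, cut at about 14% in these data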;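 also: 0% = plate median of compound wells and 100% = 30 µM serotonin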
# APJ antag = antagonists of human apelin receptor APJ, primary screen, CHO-K1 cells, beta-arrestin complementation, luminescence | P35414 | inhibition, % at 20 µM | actives 0.32% (n = 330,000) | AID 2521, 2010;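 active = inhibition above about 40% at 20 µM, limit read from the data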;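 also: cells challenged with 10 nM apelin-13 agonist together with compound; plate controls were apelin-13 plus DMSO wells for no effect and DMSO wells lacking apelin-13 for full effect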
# EBI2 block = EBI2 receptor antagonists, beta-arrestin recruitment, primary screen, cell-based, luminescence, 7a,25-OHC stimulation, uHTS | G-protein coupled receptor 183 (Homo sapiens), P32249 | 7a,25-OHC stimulated | inhibition, % at 5 µM | actives 0.81% (n = 360,000) | AID 651636, 2012; in the data active = inhibition above about 38%;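 also: enzyme fragment complementation signal reports receptor beta-arrestin coupling in cells; 0% = agonist plus DMSO wells and 100% = wells without agonist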
# EBI2 conf = EBI2 antagonist hit retest, beta-arrestin, confirmation, cell-based, single concentration, luminescence, 7a,25-OHC stimulation | shares compounds with EBI2 block | 7a,25-OHC antagonism | inhibition, % at 5 µM | actives 29% (n = 2,400) | AID 651997, 2013;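 active = inhibition of at least 50%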
# EBI2 ag = EBI2 agonist activity of antagonist hits, confirmation, counter-screen for EBI2 antagonist project, cell-based, single concentration, agonist mode, luminescence | EBI2-expressing cells, 60 min; 0% vehicle, 100% 7α,25-dihydroxycholesterol control | 2,400 tested, under 10 active | shares compounds with EBI2 block | activation, % at 5 µM;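 active = activation of at least 50%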
# bGal counter = E. coli beta-galactosidase enzyme inhibition, confirmation, counter-screen for EBI2 antagonist project, biochemical, luminescence, single concentration. inhibition, % at 5 µM. shares compounds with EBI2 block. AID 652176, 2013. purified beta-galactosidase, luminescent Galacton Star, 15 min. actives 1% (n = 2,400);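 active = replicate-average signal at least 3 plate SD below neutral wells, shown as high inhibition, flagging enzyme-inhibiting false positives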;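 also: 0% = DMSO wells with enzyme and 100% = wells lacking enzyme; higher means stronger loss of beta-gal luminescence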
# Numbers without * were called inactive; · = no result given. This is a sample that favours compounds with a hit; in the whole collection about 2.1% have one here.
SMILES,CXCR6 block,APJ ag,CCR6 antag,HTR2A ag,APJ antag,EBI2 block,EBI2 conf,EBI2 ag,bGal counter
N#Cc1ccc(OCC(O)CN2CCN(CC(O)COc3ccc(C#N)cc3)CC2)cc1 (configuration not stated),8.3,0.4,-1.1,-2.2,8.3,14.7,·,·,·
CSc1c(C#N)c(N)nc2sc(C(=O)c3ccc(Cl)c(Cl)c3)c(N)c12,·,0.8,3.0,·,-23.9,·,·,·,·
CC(=O)Nc1ccccc1NC(=O)C(F)(F)F,-0.6,-2.5,-1.5,-0.6,0.4,-8.0,·,·,·
COC(=O)CC1CC2(C(=O)OC)c3[nH]c4ccccc4c3CCN2C1=O (configuration not stated),4.1,·,·,-3.8,·,-8.6,·,·,·
OC(COc1ccccc1)CN1CCN(C(c2ccccc2)c2ccccc2)CC1 (configuration not stated),5.4,0.3,3.9,-8.2,-0.8,59.5*,22.0,-0.4,-7.9
COC(=O)c1ccc(CSc2nnc(Nc3ccc(C)cc3)s2)o1,-4.6,-1.8,6.5,-0.5,-30.4,37.7*,48.2,1.8,7.1
Nc1c(Cl)ncnc1N/N=C/c1ccnc2ccccc12,-0.7,-0.9,4.1,-0.1,-0.6,0.6,·,·,·
CC(C)C[C@@H](CN1CCC[C@@H]1CN1C(=S)NC[C@@H]1Cc1ccc(O)cc1)N1C[C@H](Cc2ccccc2)N(CCc2ccccc2)C1=S,0.4,·,·,-5.1,·,47.1*,5.7,-1.1,-7.1
CCc1ccccc1NC(=O)CN1CCN(C(=O)C2CCN(C(=O)/C=C/c3ccccc3)CC2)CC1,-0.6,-0.1,7.1,2.6,6.0,76.9*,52.5*,1.2,1.3
Cc1ccccc1Oc1ncnc2oc(-c3ccccc3)cc12,-11.6,-3.8,2.4,-4.0,9.8,65.5*,37.8,-1.8,-9.0
CC(C)(C)c1ccc(/C=C/C(=O)N2CCN(c3ncccn3)CC2)cc1,1.7,-3.3,-22.0,-1.0,-1.9,64.5*,60.7*,-0.7,-18.1
Cc1ccc(C)c2[nH]c(=O)c(CCNC(=O)CCc3ccccc3)cc12,-3.9,-2.8,3.0,-1.6,5.1,15.8,·,·,·
Cc1cccc(Nc2nc(N3CCCC3)nc(N3CCCC3)n2)c1,-8.1,-4.4,-7.0,0.2,11.9,41.5*,7.0,-1.4,-8.9
Cc1cc(C)c(S(=O)(=O)N2CCN(C(=O)C3COc4ccccc4O3)CC2)c(C)c1 (configuration not stated),14.8,-1.6,14.6,-1.8,15.0,88.3*,70.8*,5.6,2.5
CCOC(=O)C1CCCN(C(=O)/C=C/c2ccc(Cl)cc2)C1 (configuration not stated),-5.5,-0.5,19.4,6.4,-2.3,46.5*,21.7,-0.5,-7.4
O=C(/C=C/c1ccc(F)cc1)c1ccc(N2CCOCC2)cc1,-0.5,-2.6,23.5,0.6,8.4,65.8*,50.9*,2.4,1.8
COc1ccccc1-c1cccc(-c2nc(C(=O)Nc3nccs3)cc3c2[C@@H](CCO)N(C(C)=O)C3)c1,-4.9,·,·,12.2,·,0.9,·,·,·
CC(C)c1cc(C(C)C)n2nc(N)nc2n1,2.9,0.0,5.2,4.8,4.7,-10.3,·,·,·
O=C(c1cccc([N+](=O)[O-])c1)N1CCN(Cc2ccc3c(c2)OCO3)CC1,3.9,-1.7,1.9,1.2,-2.5,2.4,·,·,·

# Screening data as filed in PubChem BioAssay.
